Experimental data gathered from unrelated publications.
Each line is one published result; the experiments were not run side by side.
Target: Calcium/calmodulin-dependent protein kinase type IV (CAMK4, Homo sapiens, UniProt Q16566)
Sequence (Q16566 1-473, as in one of the studies): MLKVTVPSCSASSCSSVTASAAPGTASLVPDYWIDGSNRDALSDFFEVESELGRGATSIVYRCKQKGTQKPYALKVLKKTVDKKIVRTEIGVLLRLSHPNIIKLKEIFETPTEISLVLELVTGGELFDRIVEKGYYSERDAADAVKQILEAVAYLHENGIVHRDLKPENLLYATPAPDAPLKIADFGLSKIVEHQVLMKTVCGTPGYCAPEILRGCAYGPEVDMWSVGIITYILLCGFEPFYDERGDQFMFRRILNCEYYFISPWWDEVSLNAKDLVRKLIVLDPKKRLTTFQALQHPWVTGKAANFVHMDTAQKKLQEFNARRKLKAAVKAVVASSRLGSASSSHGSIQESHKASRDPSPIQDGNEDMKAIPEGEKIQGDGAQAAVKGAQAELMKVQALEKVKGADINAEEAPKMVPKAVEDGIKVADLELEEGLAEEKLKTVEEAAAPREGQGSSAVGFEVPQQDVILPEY

CCCOc1ccc(OC)c(F)c1C(=O)c1ccc(C(=O)N[C@@H]2CNC[C@H]2NC(=O)c2ccc3[nH]ncc3c2)cc1 — remaining activity (enzyme activity, inhibitor; 10 µM): 95%
CN1CCC2(CC1)NC(=O)c1c(c3ccc(Cl)c(Cl)c3n1C)C2C#N (racemic) — ΔTm (thermal stability, DSF; 10 µM): -0.2 °C
O=C(NCc1ncc(C(F)(F)F)cc1Cl)c1ccc2c(c1)C1(CCS(=O)(=O)CC1)[C@H](C1CC1)N2S(=O)(=O)c1ccc(F)cc1 — remaining binding (cell-free assay, competition with immobilised ligand; 1 µM): 86%
O=C1Nc2ccc(Cl)cc2C1=Cc1cc(Cl)c(O)c(Cl)c1 — remaining signal (cell-free assay; 0.5 µM): 96.8%
Cn1c2c(c3ccccc31)C(C#N)C(C)(C)NC2=O (stereo not drawn) — ΔTm (thermal stability, DSF; 10 µM): 0 °C
CCC(=O)N[C@@H]1CC[C@H](C(=O)N(C)c2ccc(-c3nc4ccccc4o3)cc2)C1 — remaining binding (cell-free assay, competition with immobilised ligand; 1 µM): 100%
O=C1NC(=O)c2cc(Nc3ccc(F)cc3)c(Nc3ccc(F)cc3)cc21 — remaining signal (cell-free assay; 0.5 µM): 98.7%
Cc1ccc(C(=O)Nc2ccc(CN3CCN(C)CC3)c(C(F)(F)F)c2)cc1C#Cc1cnc2cccnn12 — remaining activity (enzyme activity, inhibitor; 23.5 nM): 100%
Cc1cc(NC(=O)c2cccc3cc(-c4cccc5[nH]nc(N)c45)ccc23)ccc1F — activity vs control (enzyme activity, inhibitor; 0.1 µM): 104%
COc1cc2c(N3CCN(C(=O)Nc4ccc(OC(C)C)cc4)CC3)ncnc2cc1OCCCN1CCCCC1 — remaining signal (cell-free assay; 0.5 µM): 99.3%
O=C(NCCCC1CCCCC1)c1ccc(CNC(=O)c2cnn(-c3ccccc3)c2C(F)(F)F)cc1 — remaining binding (cell-free assay, competition with immobilised ligand; 0.1 µM): 100%
N#CC1c2c([nH]c3c(Cl)c(Cl)ccc23)C(=O)NC12CCCCC2 (racemic) — ΔTm (thermal stability, DSF; 10 µM): 0.6 °C
CNC(=O)c1cc(Oc2ccc(NC(=O)Nc3ccc(Cl)c(C(F)(F)F)c3)cc2)ccn1 — inhibition (enzyme activity, inhibitor; 10 µM): 10%
O=C(O)[C@H]1[C@H](Cn2nnc3ccccc3c2=O)CC[C@@H]1C(=O)c1ccc(OCCC2CCOCC2)cc1 — remaining binding (cell-free assay, competition with immobilised ligand; 1 µM): 78%
CC(C)(C)c1nc2c(s1)c1nc(N)ncc1c1ccc(NS(=O)(=O)c3c(F)cccc3F)c(F)c12 — remaining activity (enzyme activity, inhibitor, radiometric; 1 µM): 94%
CCC1(CC)NC(=O)c2c(c3ccc(Cl)c(Cl)c3n2C)C1C#N (stereo not drawn) — ΔTm (thermal stability, DSF; 10 µM): -0.2 °C
CC(C)(O)[C@H]1CC[C@H](Nc2ccc3ncc(-c4cccc(C(F)(F)F)c4)n3n2)CC1 — remaining activity (enzyme activity, inhibitor; 1 µM): 107%
COc1cc2ncnc(Nc3ccc(Oc4ccccc4)c(C)c3C)c2cc1OC — inhibition (enzyme activity, inhibitor; 1 µM): -2%
Nc1ncnc2occ(-c3ccc(NC(=O)Nc4cc(C(F)(F)F)ccc4F)cc3)c12 — remaining signal (cell-free assay, inhibitor; 20 µM): 1.5%
O=S(=O)(NC1CCC(c2cc(F)ccc2F)(S(=O)(=O)c2ccc(Cl)cc2)CC1)C(F)(F)F (stereo not drawn) — remaining binding (cell-free assay, competition with immobilised ligand; 1 µM): 100%
CS(=O)(=O)CCNCc1ccc(-c2ccc3ncnc(Nc4ccc(OCc5cccc(F)c5)c(Cl)c4)c3c2)o1 — remaining signal (cell-free assay; 0.5 µM): 107%
Cc1c[nH]c2nccc(Oc3c(F)cc(Nc4cc(Cl)nc(N)n4)cc3F)c12 — remaining binding (cell-free assay, competition with immobilised ligand; 0.1 µM): 100%
CCN(CC)CCNC(=O)c1c(C)[nH]c(/C=C2\C(=O)Nc3ccc(F)cc32)c1C — inhibition (enzyme activity, inhibitor; 10 µM): 87%
Cn1c2c(c3ccc(Cl)c(Cl)c31)C(C#N)C1(CCOCC1)NC2=O (stereo not drawn) — ΔTm (thermal stability, DSF; 10 µM): 0 °C
Cn1nc(C(=O)NCc2ccc(C(=O)O)cc2)cc1-c1ccc2[nH]ccc2c1 — remaining binding (cell-free assay, competition with immobilised ligand; 0.1 µM): 92%
CCN1CCC2(CC1)NC(=O)c1c(c3ccc(Cl)c(Cl)c3n1C)C2C#N (racemic) — ΔTm (thermal stability, DSF; 10 µM): 0.1 °C
COc1ccc2c(c1)O[C@@H](c1ccc(OC)c(OC)c1)C[C@H]2NC(=O)C1(c2ccc3c(c2)OC(F)(F)O3)CC1 — remaining binding (cell-free assay, competition with immobilised ligand; 1 µM): 89%
CNc1cccc2cc(C(=O)Nc3ccc(C(=O)O)cc3)c(=O)[nH]c12 — inhibition (enzyme activity, inhibitor; 10 µM): 11%
O=C(Nc1cnn(-c2csc(C(=O)NC3COC3)c2)c1)Nc1c(F)cccc1Cl — remaining activity (enzyme activity, inhibitor; 5 µM): 98.7%
O=C(O)c1ccc2c3c1cccc3c(=O)n1c3ccccc3nc21 — remaining signal (cell-free assay; 0.5 µM): 101%
CN(C)C1CCN(CC#Cc2nn(C3CCCC3)c3nc(NCc4ccccc4)ncc23)C1 (stereo not drawn) — inhibition (enzyme activity, inhibitor, FRET; 0.1 µM): 4%
Cc1ccc(Nc2nccc(N(C)c3ccc4c(C)n(C)nc4c3)n2)cc1S(N)(=O)=O — remaining signal (cell-free assay, inhibitor; 0.5 µM): 95.9%
Cn1c2c(c3ccc(Cl)c(Cl)c31)C(C#N)C(C)(C)NC2=O (stereo not drawn) — ΔTm (thermal stability, DSF; 10 µM): 0.1 °C
